TNAP act hi DEA: activators of human TNAP at high phosphate acceptor concentration. P05186. purified TNAP, CDP-star luminescence, 1 M DEA, 30 min; hits give high values; 0 = EDTA background, 1 = DMSO-only activity. activation factor at 20 µM. 200,000 tested, under 10 active;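 active means activation factor at least 2 at 20 µM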
Target sequence (P05186 whole entry, looked up): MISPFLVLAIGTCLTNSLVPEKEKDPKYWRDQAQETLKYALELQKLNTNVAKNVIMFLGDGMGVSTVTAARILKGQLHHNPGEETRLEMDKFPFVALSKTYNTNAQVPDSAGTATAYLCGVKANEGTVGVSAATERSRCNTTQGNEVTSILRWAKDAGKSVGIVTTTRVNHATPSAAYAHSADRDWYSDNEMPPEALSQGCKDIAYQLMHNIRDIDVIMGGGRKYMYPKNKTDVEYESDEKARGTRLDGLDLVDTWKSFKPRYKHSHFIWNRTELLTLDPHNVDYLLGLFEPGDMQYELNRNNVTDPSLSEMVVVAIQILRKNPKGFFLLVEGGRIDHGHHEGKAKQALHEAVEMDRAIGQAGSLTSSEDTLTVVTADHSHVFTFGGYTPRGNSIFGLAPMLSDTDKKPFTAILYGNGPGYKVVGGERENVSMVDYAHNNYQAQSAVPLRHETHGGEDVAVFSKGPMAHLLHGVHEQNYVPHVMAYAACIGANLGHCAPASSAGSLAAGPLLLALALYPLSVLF
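Test system – human TNAP · Doses – 20 µM single point · Incubation – 30 min, room temperature · Signal – luminescent substrate turnover signal · Read-out basis – activation factor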
PTEN del growth: growth suppressors of cells with PTEN tumor suppressor deletion; viability, % at 10 µM; HCT116 PTEN-null viability, CellTiter-Glo, 60 h; hits give low values; hit rate 1.2% among 140,000; AID 827;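 active means viability at or below a set limit, 4 SD under the median of all tested compounds, cut at about 3.7% in these data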;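 further: PTEN knockout HCT116 line with beta catenin targeted HCT116 as companion control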
L major viab: inhibitors of Leishmania major promastigote growth; inhibition, % at 10 µM; hit rate 9% among 200,000; Leishmania major promastigotes, resazurin fluorescence viability; AID 1063; in the data active means inhibition above about 50%;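 further: promastigotes grown with compound for 44 hours at 28 °C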
TNAP inh noacc: inhibitors of human TNAP without phosphate acceptor; purified TNAP, CDP-star luminescence, 30 min; P05186; inhibition, % at 20 µM; hit rate 0.26% among 200,000;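 active means tissue-nonspecific alkaline phosphatase inhibition above about 50% at 20 µM in the single-dose screen, limit read from the data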;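 further: 0% = DMSO negative control and 100% = EDTA positive control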
HCT116 bCat-KO: beta-catenin-lacking colon tumor cell growth suppression | HCT116 beta-catenin knockout viability, CellTiter-Glo, 60 h; hits give low values | viability, % at 10 µM | AID 818 | hit rate 1.5% among 140,000;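 active means viability at or under a set limit, the compound median less 4 SD, cut at about 6% in these data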;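 further: 0% = Hyamine 1622 control at 20 µM and 100% = untreated cell control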
TNAP inh hi DEA: inhibitors of human TNAP at high phosphate acceptor concentration. P05186. purified TNAP, CDP-star luminescence, 1 M DEA. inhibition, % at 20 µM. hit rate 0.03% among 200,000;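 active means over 50% inhibition of tissue-nonspecific alkaline phosphatase at 20 µM in the single-dose screen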;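 further: plate controls were DMSO wells for no effect and EDTA-quenched wells as full inhibition for full effect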
* marks the source's active call; other numbers are inactive results; nt = no result given. Most compounds without a hit are left out; they make up all but 9.6% or so of the library.

SMILES | TNAP act hi DEA | PTEN del growth | L major viab | TNAP inh noacc | HCT116 bCat-KO | TNAP inh hi DEA
COC(=O)C1(C(F)(F)F)N=C2Sc3ccccc3N2C(N2CCOCC2)=N1 (stereo unspecified) | 1 | 17 | -6 | -10 | 4.7* | 1
CC1CC2(CC(C)(C(=O)CSc3n[nH]c(-c4ccccc4Cl)n3)OC2=O)C(=O)O1 (stereo unspecified) | 1 | 98 | -10 | 53* | 90 | -3
Cc1ccc(C(CC(=O)O)C2CCOC(C)(C)C2)cc1 (stereo unspecified) | 1 | 98 | -5 | -20 | 98 | -5
NS(=O)(=O)c1cccnc1Nc1cccc(Cl)c1Cl | 0.5 | 97 | 10 | 29 | 90 | 50*
Cc1[nH]c2ccccc2c1/C=N/Nc1nc(Nc2ccccc2)nc(N2CCOCC2)n1 | 1 | 13 | 100* | 6 | 21 | -1
Cc1cc(NC(=O)c2ccc([N+](=O)[O-])o2)ccc1NC(=O)c1ccco1 | 1 | nt | 100* | -6 | nt | 0
CCOc1ccc(C(=O)Nc2nnc(C(C)C)s2)cc1OCC | 1 | 77 | 87* | -9 | 76 | 1
COC(=O)c1ccc(CSc2nc3c(c(=O)n2-c2ccc(C)cc2)SCC3)o1 | 1.1 | 82 | 97* | -1 | 88 | -6
COc1ccc(/C=N/N=C2\SC(CC(=O)O)C(=O)N2c2ccccc2)c(OC)c1 (stereo unspecified) | 1 | 91 | -6 | -6 | 91 | 0
Cc1sc2nc(CSc3ccccc3)nc(N3CCOCC3)c2c1C | 1.1 | 81 | 82* | -7 | 73 | -8
OC(C#CCN1CCCCC1)c1ccccc1 (stereo unspecified) | 1.1 | 108 | -10 | -3 | 103 | -9
Cc1ccc(N(C)S(=O)(=O)c2cccc(C(=O)Nc3nc4ccccc4[nH]3)c2)cc1 | 1.1 | 36 | 90* | -25 | 31 | -5
O=C(CCn1nc(-c2ccccc2)c2ccccc2c1=O)NN1CCOCC1 | 1 | nt | -2 | -17 | nt | -4
CCn1cc(-c2csc(N)n2)c(C)n1 | 1 | nt | -1 | -8 | nt | -2
Cc1ccc(C(=O)N/N=C\c2ccc([N+](=O)[O-])s2)cn1 | 0.8 | 2.6* | 100* | 20 | 2.4* | 24
O=[N+]([O-])c1cc(-c2nc(-c3ccncc3)no2)ccc1Cl | 1 | 2.3* | 13 | -24 | 2.8* | 0
COc1cc(C(=O)Nc2ccc(N3CCOCC3)cc2)ccc1OCc1c(C)noc1C | 1 | 97 | -2 | -20 | 91 | -4
O=C(NCc1ccccc1)NC1(C(=O)N2CCOCC2)CCCCC1 | 1.1 | 103 | -1 | -15 | 109 | -5
COc1ccc2c(C)nc(Nc3nc(C)c(C)c(=O)[nH]3)nc2c1 | 1 | 1.6* | 100* | -192 | 1.7* | -3
CCC1(c2ccc(F)cc2)NC(=O)N(CC(=O)Nc2ccc(-c3nc4ccc(C)cc4s3)cc2)C1=O (stereo unspecified) | 1 | 1.3* | 8 | -11 | 1.1* | 2
O=S(=O)(NNc1ccc(Cl)nn1)c1ccc(F)cc1 | 0.9 | 87 | 91* | 8 | 78 | 7
CC(=O)Nc1ccc(S(=O)(=O)Nc2nc3ccccc3nc2N2CCc3ccccc3C2)cc1 | 0.9 | 94 | 85* | -3 | 94 | 7
CCOc1c2ccc(C(=O)NCc3ccccc3OC)cc2nn1CC | 1 | 97 | -3 | -14 | 105 | -2
O=C1C2C3C=CC(C3)C2C(=O)N1c1ccccc1OS(=O)(=O)c1ccccc1 (stereo unspecified) | 0.9 | 94 | 63* | -2 | 88 | 5
Cc1c(NC(=O)c2ccc3c4c(cccc24)CC3)c(=O)n(-c2ccccc2)n1C | 1 | 93 | -1 | -7 | 93 | 1
O=C(CSc1nc2ccccc2c(=O)n1-c1ccccc1)NCc1ccco1 | 1.1 | 107 | 61* | -15 | 103 | -8
O=C1C=C(NCCN2CCOCC2)C(=O)c2cnccc21 | 0.8 | 1.9* | 99* | 10 | 1.8* | 16
CC(C)CCNC(=O)c1csc2c1CCCCC2 | 1 | nt | 13 | -12 | nt | -1
CN(C)CCC(=O)N1c2ccccc2Sc2ccc(Cl)cc21 | 1.1 | nt | 5 | -8 | nt | -7
CC1CC1C(=O)Nc1nc(-c2ccccn2)cs1 (stereo unspecified) | 1.1 | 16 | 100* | -24 | 21 | -5
